Assay results published in ChEMBL document CHEMBL1134461, “Hexahydrochromeno[4,3-b]pyrrole derivatives as acetylcholinesterase inhibitors” (J Med Chem, 2001).
pIC50: −log10 of the molar value.

Columns and labels:
Acetylcholinesterase [1] = target: T1, Acetylcholinesterase (Homo sapiens, UniProt P22303); test: Inhibitory activity against acetylcholinesterase in human erythrocytes; assay type: cell-based
Outline: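 Ellman colorimetric assay with human erythrocyte enzyme (AChE or BChE), 0.035 unit/mL, in 0.1 M phosphate buffer pH 8.0 with 340 μM DTNB. Inhibitor preincubated with enzyme 20 min, then 550 μM acetylthiocholine iodide added. […] IC50 read graphically from log concentration–inhibition curves; pIC50 is the mean of two independent measurements.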

Acetylcholinesterase [2] = target: T1, Acetylcholinesterase
Acetylcholinesterase [3] = target: T1, Acetylcholinesterase; remark: listed apart in the source

T1 sequence (P22303 whole entry): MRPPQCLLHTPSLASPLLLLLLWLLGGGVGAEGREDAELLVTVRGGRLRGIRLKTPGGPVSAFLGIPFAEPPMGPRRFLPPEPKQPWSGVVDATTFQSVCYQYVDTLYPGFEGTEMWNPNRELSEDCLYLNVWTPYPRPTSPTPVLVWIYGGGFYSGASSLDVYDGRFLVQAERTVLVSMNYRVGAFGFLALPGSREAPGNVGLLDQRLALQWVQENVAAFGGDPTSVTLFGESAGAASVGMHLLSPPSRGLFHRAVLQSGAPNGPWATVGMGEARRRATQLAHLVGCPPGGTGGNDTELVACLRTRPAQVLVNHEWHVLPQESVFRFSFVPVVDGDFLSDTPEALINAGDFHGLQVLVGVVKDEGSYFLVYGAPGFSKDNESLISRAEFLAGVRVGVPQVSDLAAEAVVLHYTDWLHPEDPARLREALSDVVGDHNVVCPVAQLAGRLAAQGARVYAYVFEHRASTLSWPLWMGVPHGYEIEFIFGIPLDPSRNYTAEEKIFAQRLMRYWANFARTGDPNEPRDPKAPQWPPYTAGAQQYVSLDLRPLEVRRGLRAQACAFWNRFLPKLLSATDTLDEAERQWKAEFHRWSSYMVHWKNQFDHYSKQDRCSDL

Compound: CNC(=O)Oc1ccc2c(c1)OC[C@@H]1CC[N+](C)(C)[C@H]21
- pIC50 (Acetylcholinesterase [1]): 5.74

Compound: CNC(=O)Oc1cccc2c1OC[C@@H]1CCN(C)[C@H]21 (stereo in doubt; (+)-4)
- pIC50 (Acetylcholinesterase [1]): 7.13

Compound: CN1CC[C@H]2COc3c(O)cccc3[C@H]21
- pIC50 (Acetylcholinesterase [1]): 4.40

Compound: CNC(=O)Oc1cccc2c1OC[C@@H]1CCN(C)[C@H]21 (stereo in doubt; (-)-4)
- pIC50 (Acetylcholinesterase [1]): 7.64

Compound: CNC(=O)Oc1ccc2c(c1)[C@@H]1[C@@H](CCN1C)CO2
- pIC50 (Acetylcholinesterase [1]): 4.79

Compound: CNC(=O)Oc1cccc2c1OC[C@@H]1CCN(C)[C@H]21 (stereo in doubt; 4) [listing 1 of 2 here]
- k3 (Acetylcholinesterase [2]): 26.5 min⁻¹
- Kc (Acetylcholinesterase [3]): 730 nM

Compound: CNC(=O)Oc1cccc2c1OC[C@@H]1CCN(C)[C@H]21 (stereo in doubt; 4) [listing 2 of 2 here]
- pIC50 (Acetylcholinesterase [1]): 7.53

Compound: O=C(CCCCCCC(=O)NCCCCCCN1CC[C@H]2COc3ccccc3[C@H]21)NCCCCCCN1CC[C@H]2COc3ccccc3[C@H]21
- pIC50 (Acetylcholinesterase [1]): 5.01

Compound: CNC(=O)Oc1ccc2c(c1)[C@]1(C)CCN(C)[C@@H]1N2C
- Kc (Acetylcholinesterase [3]): 250 nM

Compound: CNC(=O)Oc1ccc2c(c1)OC[C@@H]1CCN(C)[C@H]21
- pIC50 (Acetylcholinesterase [1]): 5.71
